Read-outs that look alike come from different tables or passages of the source. Marks after values point to notes of the source that are not given here.
Key:
[1] = format: in vivo, rat; conditions: for Bile/Urine (%): bile share of U excretion / Bile/Urine (%): urine share of U excretion / % Administered Dose Excreted: 24 h; for Reduction (%) of renal uranium vs control / reduction of bone actinide content vs control: 24 h post-metal; for % Administered Dose Excreted: bile + urine; for Renal Conc.: kidneys removed 24 h post-metal; for Kidney U Conc. / Liver U Conc. / Lung U Conc. / Spleen U Conc. / Bone (femur) U Conc.: tissue 24 h post-metal; for Bone (femur) U Conc.: bone + bone marrow; for reduction of bone actinide content vs control: femur
[2] = Multiple dose chelator administration in non-bile duct-cannulated; format: in vivo, rat; conditions: for % Administered Dose Excreted / Total U Excretion: urine + feces
Outline: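 Intact rats got uranyl acetate 1 mg U kg−1 s.c. (left flank), then test compound or DTPA 300 µmol kg−1 s.c. (right flank) immediately and at 24-h intervals (4 doses). Rats were caged singly with chow and water ad libitum. Urine and feces were collected every 24 h. Kidneys and other tissues were taken 24 h after the last dose. Uranium was measured by ICP-MS in triplicate; data are mean ± SEM.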

[3] = format: in vivo, rat; conditions: for administered uranium excreted (bile + urine): 24 h collection
Outline: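 Bile duct-cannulated rats got uranium 1 mg U kg−1 s.c., then were housed singly in metabolic cages. A single s.c. 300 µmol kg−1 dose of test compound followed at 1, 2 or 4 h post-uranium. Bile and urine were collected for 24 h. Uranium was measured by ICP-MS, triplicate runs averaged. Data are mean ± SEM; one-tailed t-test assuming unequal variances, p<0.05.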

[4] = primates, dose 63.3 µmol kg^−1 day^−1; ref Bergeron et al., 2006b; cited from earlier work
[5] = tested on: rats; conditions: rodent model; ref Bergeron et al., 2006b; cited from earlier work
[6] = 24 h after last of 4 daily s.c. doses of 300 µmol kg^−1
[7] = Day 1, 300 µmol kg^−1 s.c. daily x 4
[8] = Day 2, 300 µmol kg^−1 s.c. daily x 4
[9] = Day 3, 300 µmol kg^−1 s.c. daily x 4
[10] = Day 4, 300 µmol kg^−1 s.c. daily x 4
[11] = single 300 µmol kg^−1 s.c. dose given 1 h post-uranium
[12] = single 300 µmol kg^−1 s.c. dose given 2 h post-uranium
[13] = single 300 µmol kg^−1 s.c. dose given 4 h post-uranium

COCCOCCOCCOc1ccc(C2=N[C@@](C)(C(=O)O)CS2)c(O)c1 [compound 9, (S)-4,5-dihydro-2-[2-hydroxy-4-(3,6,9-trioxadecyloxy)phenyl]-4-methyl-4-thiazolecarboxylic acid]
Bile/Urine (%): bile share of U excretion ([1]; single dose 150 µmol kg^−1 SC): 69%
Bile/Urine (%): urine share of U excretion ([1]; single dose 150 µmol kg^−1 SC): 31%
Reduction (%) of renal uranium vs control ([1]; single dose 150 µmol kg^−1 SC): 55%
% Administered Dose Excreted ([1]; single dose 150 µmol kg^−1 SC): 48.2%
Renal Conc. ([1]; single dose 150 µmol kg^−1 SC): 37 ± 16 ^b µg g^−1
Kidney U Conc. ([1]; single dose 150 µmol kg^−1 SC): 37 ± 16 ^b µg g^−1
Liver U Conc. ([1]; single dose 150 µmol kg^−1 SC): 1.6 ± 0.9 ^c µg g^−1
Lung U Conc. ([1]; single dose 150 µmol kg^−1 SC): 0.16 ± 0.13 µg/g
Spleen U Conc. ([1]; single dose 150 µmol kg^−1 SC): 0.20 ± 0.05 µg/g
Bone (femur) U Conc. ([1]; single dose 150 µmol kg^−1 SC): 2.1 ± 0.5 ^b µg g^−1
reduction of bone actinide content vs control ([1]; single dose 150 µmol kg^−1 s.c.): 42%
Bile/Urine (%): urine share of U excretion ([1]; single dose 300 µmol kg^−1 PO): 29%
Bile/Urine (%): bile share of U excretion ([1]; single dose 300 µmol kg^−1 PO, listed as C00009): 71%
Reduction (%) of renal uranium vs control ([1]; single dose 300 µmol kg^−1 PO): 57%
% Administered Dose Excreted ([1]; single dose 300 µmol kg^−1 PO): 43.5%
Renal Conc. ([1]; single dose 300 µmol kg^−1 PO): 36 ± 8 ^b µg g^−1
Kidney U Conc. ([1]; single dose 300 µmol kg^−1 PO): 36 ± 8 ^b µg g^−1
Liver U Conc. ([1]; single dose 300 µmol kg^−1 PO): 0.6 ± 0.2 ^c µg g^−1
Lung U Conc. ([1]; single dose 300 µmol kg^−1 PO): 0.10 ± 0.02 ^b µg g^−1
Spleen U Conc. ([1]; single dose 300 µmol kg^−1 PO): 0.13 ± 0.02 ^b µg g^−1
Bone (femur) U Conc. ([1]; single dose 300 µmol kg^−1 PO): 2.7 ± 1.2 µg/g
Bile/Urine (%): bile share of U excretion ([1]; single dose 300 µmol kg^−1 SC): 84%
Bile/Urine (%): urine share of U excretion ([1]; single dose 300 µmol kg^−1 SC): 16%
Reduction (%) of renal uranium vs control ([1]; single dose 300 µmol kg^−1 SC): 66%
% Administered Dose Excreted ([1]; single dose 300 µmol kg^−1 SC): ~52%
% Administered Dose Excreted ([1]; single dose 300 µmol kg^−1 SC, listed as C00009): 51.5%
Renal Conc. ([1]; single dose 300 µmol kg^−1 SC): 29 ± 6 ^b µg g^−1
Kidney U Conc. ([1]; single dose 300 µmol kg^−1 SC): 29 ± 6 ^b µg g^−1
Liver U Conc. ([1]; single dose 300 µmol kg^−1 SC): 0.9 ± 0.2 ^c µg g^−1
Lung U Conc. ([1]; single dose 300 µmol kg^−1 SC): 0.13 ± 0.02 µg/g
Spleen U Conc. ([1]; single dose 300 µmol kg^−1 SC): 0.18 ± 0.04 µg/g
Bone (femur) U Conc. ([1]; single dose 300 µmol kg^−1 SC): 1.9 ± 0.5 ^b µg g^−1
reduction of bone actinide content vs control ([1]; single dose 300 µmol kg^−1 s.c.): 48%
Reduction (%) of renal uranium vs control [2, 6]: 62%
Renal Conc. [2, 6]: 12 ± 2 ^c µg g^−1
Fecal U Excretion [2, 7]: 478 ± 181 µg/kg
Urine U Excretion ([2]; Day 1, 300 µmol kg^−1 s.c. daily x 4, first dose immediately post-U): 205 ± 27 µg/kg
% Administered Dose Excreted [2, 7]: 68.3%
Total U Excretion [2, 7]: 683 ± 161 ^d µg kg^−1
Fecal U Excretion [2, 8]: 116 ± 46 µg/kg
Urine U Excretion [2, 8]: 39 ± 5 µg/kg
% Administered Dose Excreted [2, 8]: 15.5%
Total U Excretion [2, 8]: 155 ± 48 ^d µg kg^−1
Fecal U Excretion [2, 9]: 33 ± 4 µg/kg
Urine U Excretion [2, 9]: 23 ± 4 µg/kg
% Administered Dose Excreted [2, 9]: 5.6%
Total U Excretion [2, 9]: 56 ± 7 µg/kg
Fecal U Excretion [2, 10]: 25 ± 2 µg/kg
Urine U Excretion [2, 10]: 11 ± 1 µg/kg
% Administered Dose Excreted [2, 10]: 3.6%
Total U Excretion [2, 10]: 36 ± 1 µg/kg
administered dose of uranium excreted at the end of four days (urine + feces) ([2]; cumulative over 4 days, 300 µmol kg^−1 s.c. daily x 4): 93%
reduction in renal uranium content vs control [3, 11]: 74%
administered uranium excreted (bile + urine) [3, 11]: 34.6%
reduction in renal uranium content vs control [3, 12]: 68%
administered uranium excreted (bile + urine) [3, 12]: 28.5%
reduction in renal uranium content vs control [3, 13]: 35%
administered uranium excreted (bile + urine) [3, 13]: 28.6%
iron excretion [4]: 450 µg Fe kg^−1
nephrotoxicity [5]: virtually eliminated nephrotoxicity
